Assay results taken from ChEMBL document CHEMBL4145497, “Discovery of 2-aminothiazolyl berberine derivatives as effectively antibacterial agents toward clinically drug-resistant Gram-negative Acinetobacter baumanii” (Eur J Med Chem, 2018).
Values after ≈ are worked out from the molar mass of the structure shown. Active and inactive are the calls of the source. The rule behind the calls is not given here.

Tests used:
[1] = system: Escherichia coli; test: Potentiation of norfloxacin-mediated antibacterial activity against drug-resistant Escherichia coli assessed as norfloxacin MIC after 18 to 24 hrs by two fold dilution checkerboard method (reference value: 1.6 umol/ml); format: functional
[2] = system: Enterococcus faecalis; test: Additive antibacterial activity against drug-resistant Enterococcus faecalis assessed as FIC index in presence of norfloxacin by two fold dilution checkerboard method; format: functional
[3] = system: Saccharomyces cerevisiae; test: Antifungal activity against Saccharomyces cerevisiae ATCC 9763 by CLSI two fold serial dilution method; format: functional
[4] = system: Cyberlindnera jadinii; test: Antifungal activity against Candida utilis ATCC 9950 by CLSI two fold serial dilution method; format: functional; settings: Williopsis jadinii
[5] = system: Acinetobacter baumannii; test: Induction of membrane permeabilization in drug-resistant Acinetobacter baumannii at 0.024 umol/ml incubated for 1 hr measured up to 120 mins by propidium iodide staining-based fluorescence spectra analysis; format: functional, organism-based
[6] = system: Aspergillus flavus; test: Antifungal activity against Aspergillus flavus ATCC 204304 by CLSI two fold serial dilution method; format: functional
[7] = system: Staphylococcus aureus; test: Antibacterial activity against Staphylococcus aureus ATCC 25923 after 18 to 24 hrs by CLSI two fold serial dilution method; format: functional
[8] = system: Staphylococcus aureus; test: Synergistic antibacterial activity against methicillin-resistant Staphylococcus aureus N315 assessed as FIC index in presence of norfloxacin by two fold dilution checkerboard method; format: functional
[9] = system: Acinetobacter baumannii; test: Antibacterial activity against drug-resistant Acinetobacter baumannii at 0.7 ug/ml measured 12 hrs post 10 serial passages; format: functional, organism-based
[10] = system: Pseudomonas aeruginosa; test: Antibacterial activity against Pseudomonas aeruginosa ATCC 27853 after 18 to 24 hrs by CLSI two fold serial dilution method; format: functional
[11] = system: Escherichia coli; test: Antibacterial activity against Escherichia coli DH52 after 18 to 24 hrs by CLSI two fold serial dilution method; format: functional
[12] = system: Bacillus subtilis; test: Antibacterial activity against Bacillus subtilis ATCC 21216 after 18 to 24 hrs by CLSI two fold serial dilution method; format: functional
[13] = system: DNA; test: Binding affinity to drug-resistant Acinetobacter baumanii DNA assessed as hyperchromic effect up to 2.5 10^-5mol/L by UV-vis spectroscopic analysis; format: nucleic-acid assay; settings: Acinetobacter baumannii
Method in brief: (§1)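 Genomic DNA was isolated from drug-resistant A. baumanii by spin-column extraction after proteinase K lysis at 70 °C. DNA concentration was taken from A260 using ε260 = 6600 L·mol−1·cm−1, expressed as phosphate molarity, and purity was checked by A260/A280 and gel. UV-vis spectra were recorded at a fixed DNA concentration of 8.12×10^-4 mol/L with increasing compound.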

[14] = system: Micrococcus luteus; test: Antibacterial activity against Micrococcus luteus ATCC 4698 after 18 to 24 hrs by CLSI two fold serial dilution method; format: functional
[15] = system: DNA; test: Induction of drug-resistant Acinetobacter baumanii DNA cleavage at 50 uM after 6 hrs by ethidium bromide staining based agarose gel electrophoresis method; format: nucleic-acid assay; settings: Acinetobacter baumannii
Method in brief: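 Spin-column-isolated genomic DNA from drug-resistant A. baumanii (1.31×10^-6 mol/L) was incubated with compound (50 μM) in 50 mM Tris-HCl/50 mM NaCl, pH 7.4, at 37 °C for 6 h. Agarose gel electrophoresis was run against DNA-alone and DNA-plus-buffer lanes.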

[16] = system: DNA; test: Binding affinity to drug-resistant Acinetobacter baumanii DNA by UV-vis spectroscopic analysis; format: nucleic-acid assay; settings: Acinetobacter baumannii; method in brief: as §1
[17] = system: Escherichia coli; test: Synergistic antibacterial activity against drug-resistant Escherichia coli assessed as FIC index in presence of norfloxacin by two fold dilution checkerboard method; format: functional
[18] = system: Enterococcus faecalis; test: Potentiation of norfloxacin-mediated antibacterial activity against drug-resistant Enterococcus faecalis assessed as norfloxacin MIC after 18 to 24 hrs by two fold dilution checkerboard method (reference value: 0.8 umol/ml); format: functional
[19] = system: Pichia norvegensis; test: Antifungal activity against Candida mycoderma ATCC 96918 by CLSI two fold serial dilution method; format: functional
[20] = system: Staphylococcus aureus; test: Antibacterial activity against methicillin-resistant Staphylococcus aureus N315 after 18 to 24 hrs by CLSI two fold serial dilution method; format: functional
[21] = system: Acinetobacter baumannii; test: Potentiation of norfloxacin-mediated antibacterial activity against drug-resistant Acinetobacter baumannii assessed as norfloxacin MIC after 18 to 24 hrs by two fold dilution checkerboard method (reference value: 0.8 umol/ml); format: functional
[22] = system: Aspergillus flavus; test: Potency index, ratio of fluconazole MIC to compound MIC for antibacterial activity against Aspergillus flavus ATCC 204304; format: functional
[23] = Cytotoxicity against human LO2 cells assessed as cell viability at 1.5625 to 100 ug/ml after 48 hrs by MTT assay relative to control; format: cell-based, L02; settings: read-out: Activity
Method in brief: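 Human hepatocyte LO2 cells exposed to compound across a concentration range for 48 h; viability read by colorimetric MTT assay; standard deviation from three independent experiments.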

[24] = system: Klebsiella pneumoniae; test: Potentiation of norfloxacin-mediated antibacterial activity against drug-resistant Klebsiella pneumoniae assessed as norfloxacin MIC after 18 to 24 hrs by two fold dilution checkerboard method (reference value: 0.8 umol/ml); format: functional
[25] = system: DNA; test: Inhibition of neutral red binding to drug-resistant Acinetobacter baumanii DNA up to 2.5 10^-5mol/L by UV-vis spectroscopic analysis; format: nucleic-acid assay; settings: Acinetobacter baumannii
Method in brief: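 Neutral red competition with genomic DNA from drug-resistant A. baumanii, extracted by spin column after proteinase K lysis. UV-vis absorbance near 460 nm was followed as compound concentration increased in the neutral red–DNA system.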

[26] = system: Pseudomonas aeruginosa; test: Antibacterial activity against drug-resistant Pseudomonas aeruginosa after 18 to 24 hrs in presence of norfloxacin by two fold dilution checkerboard method; format: functional
[27] = system: Pseudomonas aeruginosa; test: Synergistic antibacterial activity against drug-resistant Pseudomonas aeruginosa assessed as FIC index in presence of norfloxacin by two fold dilution checkerboard method; format: functional
[28] = system: Staphylococcus aureus; test: Potentiation of norfloxacin-mediated antibacterial activity against methicillin-resistant Staphylococcus aureus N315 after 18 to 24 hrs by two fold dilution checkerboard method relative to control; format: functional
[29] = system: Acinetobacter baumannii; test: Antibacterial activity against drug-resistant Acinetobacter baumannii after 18 to 24 hrs in presence of norfloxacin by two fold dilution checkerboard method; format: functional
[30] = Aqueous solubility of the compound in phosphate buffer at pH 7.4 after 3 hrs by UV detection assay; format: physicochemical
Method in brief: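 Water solubility measured at physiological pH, with berberine as the control.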

[31] = system: Staphylococcus aureus; test: Antibacterial activity against methicillin-resistant Staphylococcus aureus N315 after 18 to 24 hrs in presence of norfloxacin by two fold dilution checkerboard method; format: functional
[32] = system: Acinetobacter baumannii; test: Bactericidal activity against drug-resistant Acinetobacter baumannii assessed as reduction in number of viable bacterial load at 8 nmol/ml with in 2 hrs by time kill assay; format: functional
[33] = system: Escherichia coli; test: Antibacterial activity against drug-resistant Escherichia coli after 18 to 24 hrs in presence of norfloxacin by two fold dilution checkerboard method; format: functional
[34] = system: Pseudomonas aeruginosa; test: Potentiation of norfloxacin-mediated antibacterial activity against drug-resistant Pseudomonas aeruginosa assessed as norfloxacin MIC after 18 to 24 hrs by two fold dilution checkerboard method (reference value: 1.6 umol/ml); format: functional
[35] = system: Staphylococcus aureus; test: Potentiation of norfloxacin-mediated antibacterial activity against methicillin-resistant Staphylococcus aureus N315 assessed as norfloxacin MIC after 18 to 24 hrs by two fold dilution checkerboard method (reference value: 0.03 umol/ml); format: functional
[36] = system: Candida albicans; test: Antifungal activity against Candida albicans ATCC 76615 by CLSI two fold serial dilution method; format: functional
[37] = system: Enterococcus faecalis; test: Antibacterial activity against drug-resistant Enterococcus faecalis after 18 to 24 hrs in presence of norfloxacin by two fold dilution checkerboard method; format: functional
[38] = system: Candida parapsilosis; test: Antifungal activity against Candida parapsilosis ATCC 22019 by CLSI two fold serial dilution method; format: functional; settings: Lodderomyces parapsilosis
[39] = system: Klebsiella pneumoniae; test: Antibacterial activity against drug-resistant Klebsiella pneumoniae after 18 to 24 hrs in presence of norfloxacin by two fold dilution checkerboard method; format: functional
[40] = system: Acinetobacter baumannii; test: Synergistic antibacterial activity against drug-resistant Acinetobacter baumannii assessed as FIC index in presence of norfloxacin by two fold dilution checkerboard method; format: functional
[41] = system: Staphylococcus aureus; test: Ratio of MIC for methicillin-resistant Staphylococcus aureus N315 in absence of norfloxacin to MIC for methicillin-resistant Staphylococcus aureus N315 in presence of norfloxacin; format: functional
[42] = system: Klebsiella pneumoniae; test: Synergistic antibacterial activity against drug-resistant Klebsiella pneumoniae assessed as FIC index in presence of norfloxacin by two fold dilution checkerboard method; format: functional
[43] = Oral bioavailability in ICR mouse at 10.4 to 83.2 mg/kg after 60 mins by HPLC method; format: ADME, organism-based; settings: in vivo
[44] = system: Klebsiella pneumoniae; test: Antibacterial activity against drug-resistant Klebsiella pneumoniae after 18 to 24 hrs by CLSI two fold serial dilution method; format: functional
[45] = system: Escherichia coli; test: Antibacterial activity against drug-resistant Escherichia coli after 18 to 24 hrs by CLSI two fold serial dilution method; format: functional
[46] = system: Enterococcus faecalis; test: Antibacterial activity against drug-resistant Enterococcus faecalis after 18 to 24 hrs by CLSI two fold serial dilution method; format: functional
[47] = system: Pseudomonas aeruginosa; test: Antibacterial activity against drug-resistant Pseudomonas aeruginosa after 18 to 24 hrs by CLSI two fold serial dilution method; format: functional
[48] = system: Acinetobacter baumannii; test: Antibacterial activity against drug-resistant Acinetobacter baumannii after 18 to 24 hrs by CLSI two fold serial dilution method; format: functional

In the case of `CCCCCCOc1c(OC)cc(/C=N/Nc2nccs2)c2c1CN1CCc3cc4c(cc3C1C2)OCO4` (stereo not given), the MIC [1] is reported as 100 µM, the “fractional inhibitory concentration index (FICI)” value [2] is reported as 0.56 and the MIC [3] is reported as 60 µM (≈ 32.1 µg/mL). For the same compound, the MIC [4] was 120 µM (≈ 64.2 µg/mL), the Activity [5] was “Active” and the MIC [6] was 60 µM (≈ 32.1 µg/mL). For the same compound, the MIC [7] was 30 µM (≈ 16 µg/mL), the “fractional inhibitory concentration index (FICI)” value [8] was 0.5 and the Activity [9] was “Active”. For the same compound, the MIC [10] was 60 µM (≈ 32.1 µg/mL), the MIC [11] was 60 µM (≈ 32.1 µg/mL) and the MIC [12] was 120 µM (≈ 64.2 µg/mL). The Activity [13] was “Active”, the MIC [14] was 60 µM (≈ 32.1 µg/mL) and the Activity [15] was “Active”. The K [16] was 2.54 ×10³ L/mol, the “fractional inhibitory concentration index (FICI)” value [17] was 0.31 and the MIC [18] was 50 µM. The MIC [19] was 30 µM (≈ 16 µg/mL), the MIC [20] was 7 to 30 µM (≈ 3.74 to 16 µg/mL) and the MIC [21] was 50 µM. For the same compound, the Ratio [22] was 14, the viability at 48 h [23] was > 70.7% and the MIC [24] was 100 µM. For the same compound, the inhibition [25] was “Active”, the MIC [26] was 25 µM and the “fractional inhibitory concentration index (FICI)” value [27] was 0.45. For the same compound, the “fold change (FC)” value [28] was 4, the MIC [29] was 0.5 µM and the solubility at 3 h [30] was 1420 µg/mL (≈ 2660 µM). The MIC [31] was 7 µM, the Activity [32] was >3 deltalog10CFU/ml and the MIC [33] was 30 µM. For the same compound, the MIC [34] was 50 µM, the MIC [35] was 6 µM and the MIC [36] was 30 µM (≈ 16 µg/mL). It also gave an MIC [37] of 15 µM, an MIC [38] of 4 µM (≈ 2.14 µg/mL) and an MIC [39] of 30 µM. The “fractional inhibitory concentration index (FICI)” value [40] was 0.31, the Ratio [41] was 4 and the “fractional inhibitory concentration index (FICI)” value [42] was 0.38.

For `COc1ccc2cc3[n+](cc2c1OC)CCc1cc2c(cc1-3)OCO2` [BERBERINE], the bioavailability [43] was < 1%, the MIC [7] was 340 µM and the MIC [10] was 690 µM. For the same compound, the MIC [11] was 690 to 1380 µM, the MIC [12] was 690 to 1380 µM and the MIC [14] was 690 to 1380 µM. It also gave an MIC [44] of 1380 µM, an MIC [20] of 1380 µM and an MIC [45] of 1380 µM. For the same compound, the MIC [46] was 1380 µM, the solubility at 3 h [30] was 86 µg/mL and the MIC [47] was 1380 µM. The MIC [48] was 1380 µM.
